Screening results: PubChem, several laboratories
A selection: hits, their analogues and other compounds. The true share with any hit is near 1.6%.
PG9 Ab binder = PG9 antibody binding by small molecule; TR-FRET gp120-PG9 antibody binding; inhibition, % at 6.7 µM; 0.43% of 360,000 active; in the data active = inhibition above about 8.5%
NR2E3 ag-1 = NR2E3 (human) agonism. inhibition of corepressor binding, % at 4.78 µM. 0.12% of 320,000 active. Q9Y5X4. GST-NR2E3/biotin-RetCOR TR-FRET, 1536-well;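 active = percent inhibition above the cutoff of mean plus 3 SD of all tested compounds, set per screening campaign, cut at about 20% in these data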;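 also: 0% = DMSO wells and 100% = biotin wells as full block of FRET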
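Material: NR2E3–RetCOR corepressor complex / Amount: 1.35 nM GST-NR2E3 / Medium: Tris pH 7.5 / Compound: single nominal compound dose of 4.8 µM / Incubation: 5 h at 4 °C / Technique: TR-FRET, Eu(K)-anti-GST donor, streptavidin-D2 acceptor, ex 340, em 617/671 nm / Read-out basis: percent loss of FRET ratio relative to control wells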
VLA-4 inh = inhibition in a human VLA-4 binding assay; P13612; VLA-4 expressing cells, ligand binding flow cytometry; inhibition, % (about 7 µM as worked out from the volumes in the protocol); 0.2% of 330,000 active; AID 2557; in the data active = inhibition above about 50%
Rev-erbA mod = modulators of human Rev-erb alpha DNA binding. P20393. Rev-erbα–FITC-DNA binding, fluorescence polarization, 90 min. activity, % at 10 µM. 0.79% of 370,000 active. AID 1259318;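 active = activity above about 14%, limit read from the data; passing the limit was not always enough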;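 also: 0% = DMSO wells with 35 nM protein and 100% = DMSO wells with 750 nM protein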
NR2E3 ag-2 = agonists of human NR2E3 nuclear receptor. Q9Y5X4. CHO-S Gal4-NCOR/VP16-NR2E3 two-hybrid, luciferase. inhibition of corepressor binding, % at 3.98 µM. 0.35% of 360,000 active. AID 602229;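 active = inhibition above the mean of all tested compounds plus 3 SD, cut at about 70% in these data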;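 also: 0% = DMSO with NR2E3 transfected cells and 100% = cells lacking NR2E3 construct; higher means lower luciferase signal from less NR2E3 corepressor binding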
VLA-4 mod pick = confirmation of allosteric modulators of human VLA-4 integrin; AID 2813; U937 cells, HUTS-21 LIBS mAb binding, flow cytometry; LDV ligand present at threefold Kd; 2% of 1,300 active; inhibition, % at 6.7 µM; shares compounds with VLA-4 inh; in the data active = inhibition above about 40%;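 also: 0% = ligand without compound and 100% = no ligand background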
Active calls of the source: *.

Screening COCCN1C=C2C(=O)C(C)(OC(=O)c3cccs3)C(=O)C=C2C=C1CCCC(=O)OC (centres undefined) returned PG9 Ab binder 0.2, NR2E3 ag-1 4.9, VLA-4 inh 49.7*, Rev-erbA mod 10.4, NR2E3 ag-2 -12.6 and VLA-4 mod pick -5.5.
Brc1cnc2nc(SCc3nc4ccccc4[nH]3)[nH]c2c1 was read as PG9 Ab binder -1.1, NR2E3 ag-1 -2.7, VLA-4 inh -0.8, Rev-erbA mod -3.2 and NR2E3 ag-2 38.2.
For COc1cc2c(cc1NC(=O)c1ccc(C(C)(C)C)cc1)CCCC2 the results were PG9 Ab binder -0.2, NR2E3 ag-1 5.2, VLA-4 inh 81.9*, Rev-erbA mod 1.1, NR2E3 ag-2 3.3 and VLA-4 mod pick 14.6.
For Cn1c(=O)c2c(O)c([N+](=O)[O-])c(=O)n(C)c2n(C)c1=O the results were PG9 Ab binder -2.0, NR2E3 ag-1 2.1, VLA-4 inh 1.2, Rev-erbA mod 1.5 and NR2E3 ag-2 -21.3.
Screening CN=c1scc(-c2ccccc2F)n1/N=C/c1ccc(O)c(O)c1O returned PG9 Ab binder 0.8, Rev-erbA mod -7.0 and NR2E3 ag-2 -97.6.
CC(C)C(=O)Nc1nnc(S(=O)(=O)N2CCCc3ccccc32)s1 was read as PG9 Ab binder 1.3, NR2E3 ag-1 2.0, VLA-4 inh 51.3*, Rev-erbA mod -1.3, NR2E3 ag-2 -37.0 and VLA-4 mod pick 2.7.
Screening COc1cccc(C(=O)Nc2ncc3c(n2)CC(C)CC3=O)c1 (centres undefined) returned PG9 Ab binder 0.0, NR2E3 ag-1 -0.1, VLA-4 inh 61.8*, Rev-erbA mod -3.5, NR2E3 ag-2 -11.1 and VLA-4 mod pick -0.1.
For COC(=O)CC1C(=O)NCCN1C(=S)Nc1ccccc1Cl (centres undefined) the results were PG9 Ab binder 1.0, NR2E3 ag-1 4.8, VLA-4 inh 53.2*, Rev-erbA mod 1.9, NR2E3 ag-2 -16.8 and VLA-4 mod pick 2.0.
Nc1ccc(C(=O)O)c(O)c1 (tested in a mixture with another compound) was read as Rev-erbA mod 2.5.
Screening N#Cc1c(N)nc(-c2ccccc2)nc1-c1ccccc1 returned PG9 Ab binder 1.9, NR2E3 ag-1 1.6, VLA-4 inh 9.3, Rev-erbA mod 3.8 and NR2E3 ag-2 1.8.
CCN(C(=O)c1ccccc1)c1ccc([N+](=O)[O-])cc1 was read as PG9 Ab binder -2.1, NR2E3 ag-1 -3.8, VLA-4 inh -0.2, Rev-erbA mod 0.2 and NR2E3 ag-2 -2.2.
Screening CC(C)C[C@H](NC(C)(C)C(=O)NC1CCCCC1)C(=O)NCC(c1ccccc1)c1ccccc1 returned Rev-erbA mod -1.5.
O=C(Nc1cccc(Cl)c1)OCc1cncs1 was read as PG9 Ab binder -1.1, NR2E3 ag-1 0.9, VLA-4 inh 0.2, Rev-erbA mod -3.5, NR2E3 ag-2 -9.2 and VLA-4 mod pick 3.7.
`CCc1ccc(NC(=O)C2CCCN2S(=O)(=O)c2ccc3c(c2)C(C)(C)C(=O)N3C)cc1` (centres undefined) gave PG9 Ab binder -0.8, NR2E3 ag-1 -0.7, VLA-4 inh 12.0, Rev-erbA mod 5.8 and NR2E3 ag-2 -2.9.
`O=C1NC(=O)/C(=C/c2cccc(O)c2)N1` gave PG9 Ab binder -1.1, NR2E3 ag-1 -2.2, VLA-4 inh 47.1, Rev-erbA mod 1.4, NR2E3 ag-2 -6.5 and VLA-4 mod pick -2.8.
`O=C(Cn1nnc2c(cnn2-c2ccccc2)c1=O)NCc1cccs1` gave PG9 Ab binder -1.8, NR2E3 ag-1 3.5, VLA-4 inh -7.1, Rev-erbA mod -5.9 and NR2E3 ag-2 -27.4.
For CCC[C@H]1[C@@H](NC(=O)C2CCCCC2)CC[C@@]23CCCN2C(=O)CCC[C@@H]13 the results were Rev-erbA mod 2.3.
For CCc1ccc2c(COC(=O)c3n[nH]c4ccccc34)cc(=O)oc2c1 the results were PG9 Ab binder -0.8, NR2E3 ag-1 5.2, VLA-4 inh -7.2, Rev-erbA mod 10.3 and NR2E3 ag-2 -52.0.
For COc1ccc([C@H]2C(C(=O)O)=C[C@@H](C(C)(C)C)N2S(=O)(=O)c2ccc(C)cc2)cc1OC the results were PG9 Ab binder 0.6, VLA-4 inh 39.6, Rev-erbA mod -0.5, NR2E3 ag-2 10.3 and VLA-4 mod pick 1.3.
Cc1ccc(CNC(=O)O[C@H]2CC[C@@]34CCCN3C(=O)CCC[C@H]4[C@H]2C)cc1 was read as Rev-erbA mod -2.5.
Screening O=C(NC(=S)NCc1ccc(-c2nc3ccccc3s2)cc1)c1ccco1 returned PG9 Ab binder -0.9, NR2E3 ag-1 -1.2, VLA-4 inh 44.8, Rev-erbA mod -4.0, NR2E3 ag-2 -110.3 and VLA-4 mod pick 2.1.
Screening COc1cc(OC)cc(C(=O)NNC(=S)NCc2ccco2)c1 returned PG9 Ab binder -1.4, NR2E3 ag-1 -0.1, VLA-4 inh 52.6*, Rev-erbA mod 5.1, NR2E3 ag-2 -4.7 and VLA-4 mod pick 8.4.
For O=C(c1ccc(N2CCCCC2)c([N+](=O)[O-])c1)N1CCN(S(=O)(=O)c2ccccc2)CC1 the results were PG9 Ab binder -1.7, NR2E3 ag-1 0.6, VLA-4 inh 9.0, Rev-erbA mod 3.6 and NR2E3 ag-2 15.4.
Screening CSc1ccc(C(=O)c2[nH]c(=O)[nH]c2C)cc1 returned PG9 Ab binder -1.0, NR2E3 ag-1 0.3, VLA-4 inh 54.9*, Rev-erbA mod 1.1, NR2E3 ag-2 -35.9 and VLA-4 mod pick 0.0.
CCc1ccc([C@H]2C(C(=O)O)=C[C@@H](C(C)(C)C)N2S(=O)(=O)c2ccc(C)cc2)cc1 was read as PG9 Ab binder 0.1, VLA-4 inh 26.4, Rev-erbA mod -0.6, NR2E3 ag-2 8.6 and VLA-4 mod pick 1.3.
For Cc1ccc(SCc2nc(N)nc(Nc3ccccc3C)n2)cc1C the results were PG9 Ab binder -2.1, NR2E3 ag-1 3.5, VLA-4 inh 54.1*, Rev-erbA mod -0.4, NR2E3 ag-2 -24.7 and VLA-4 mod pick -5.8.
For CCN(CC(=O)NCc1ccc(F)cc1)S(=O)(=O)c1ccc(C)cc1 the results were PG9 Ab binder 0.7, NR2E3 ag-1 1.9, VLA-4 inh 2.2, Rev-erbA mod -3.0, NR2E3 ag-2 -4.9 and VLA-4 mod pick 2.0.
For COc1ccc(-n2c(Cc3cc(=O)[nH]c(=O)[nH]3)nnc2SCC(=O)N2CCC(C)CC2)cc1 the results were PG9 Ab binder -0.5, NR2E3 ag-1 3.9, VLA-4 inh 10.4, Rev-erbA mod -3.0, NR2E3 ag-2 9.2 and VLA-4 mod pick 0.3.
CC(C)(C)[C@@H]1C=C(C(=O)O)[C@H](c2ccc(Cl)cc2)N1S(=O)(=O)c1ccccc1 was read as PG9 Ab binder -0.5, VLA-4 inh 25.8, Rev-erbA mod -6.9, NR2E3 ag-2 12.3 and VLA-4 mod pick -0.1.
